# ChEMBL document CHEMBL3525971 (Drug Metab Dispos, 2011)
# Legend:
# [1] = AUC (0 to 6 hrs) in castrated pig plasma withdrawn from femoral vein at 0.2 mg/kg, iv by UPLC-tandem mass spectrometry; assay type: ADME, organism-based, Sus scrofa; parameters: time < 6 hr, dose 0.2 mg/kg, route intravenous; conditions: male
# Procedure, shortened: (§1)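 Where ketoconazole was co-dosed, it was given at 10 mg/kg at the same jejunal site 20 min before. Plasma protein-precipitated with acetonitrile and analysed by UPLC-MS/MS (finasteride-d9). AUC0-6h, Cmax and t1/2 (ln2/λz) were derived by non- or compartmental analysis.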
# Sus scrofa = test: Hepatic clearance in castrated pig at 0.8 mg/kg, administered as intrajejunal dose by UPLC-tandem mass spectrometry; assay type: ADME, organism-based, Liver; parameters: dose 0.8 mg/kg; conditions: in vivo, other
# Procedure, shortened: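 Portal and hepatic vein plasma measured 0-6 h by UPLC-MS/MS. Extraction ratio derived from portal versus hepatic concentrations or AUCs; CLH then obtained as EH × liver blood flow 52 ml/min/kg × measured blood/plasma ratio.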
# [2] = AUC (0 to 6 hrs) in castrated pig plasma withdrawn from hepatic vein at 0.8 mg/kg administered as intrajejunal dose 20 mins after ketoconazole administration by UPLC-tandem mass spectrometry; assay type: ADME, organism-based, Sus scrofa; parameters: time < 6 hr, dose 0.8 mg/kg; conditions: male; procedure, shortened: as §1
# [3] = AUC (0 to 6 hrs) in castrated pig plasma withdrawn from femoral vein at 0.8 mg/kg administered as intrajejunal dose 20 mins after ketoconazole administration by UPLC-tandem mass spectrometry; assay type: ADME, organism-based, Sus scrofa; parameters: time < 6 hr, dose 0.8 mg/kg; conditions: male; procedure, shortened: as §1
# [4] = Cmax in castrated pig plasma withdrawn from hepatic vein at 0.8 mg/kg administered as intrajejunal dose by UPLC-tandem mass spectrometry; assay type: ADME, organism-based, Sus scrofa; parameters: dose 0.8 mg/kg; conditions: male; procedure, shortened: as §1
# [5] = Tmax in castrated pig plasma withdrawn from portal vein at 0.8 mg/kg administered as intrajejunal dose by UPLC-tandem mass spectrometry; assay type: ADME, organism-based, Sus scrofa; parameters: dose 0.8 mg/kg; conditions: male
# Procedure, shortened: (§2)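 Portal, hepatic and femoral vein plasma sampled over 6 h and assayed by UPLC-MS/MS. Tmax read directly from the profiles. Terminal t1/2 calculated as ln2/λz by non- or compartmental analysis; values below LLOQ after Cmax excluded.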
# [6] = Tmax in castrated pig plasma withdrawn from portal vein at 0.8 mg/kg administered as intrajejunal dose 20 mins after ketoconazole administration by UPLC-tandem mass spectrometry; assay type: ADME, organism-based, Sus scrofa; parameters: dose 0.8 mg/kg; conditions: male; procedure, shortened: as §2
# [7] = Apparent biliary clearance in castrated pig at 0.2 mg/kg, iv by UPLC-tandem mass spectrometry; assay type: ADME, organism-based, Sus scrofa, Bile; parameters: dose 0.2 mg/kg, route intravenous; conditions: in vivo
# [8] = Cmax in castrated pig bile at 0.8 mg/kg administered as intrajejunal dose by UPLC-tandem mass spectrometry; assay type: ADME, organism-based, Sus scrofa; parameters: dose 0.8 mg/kg; conditions: male
# [9] = Ratio of AUC in bile to plasma withdrawn from hepatic vein in castrated pig at 0.8 mg/kg administered as intrajejunal dose by UPLC-tandem mass spectrometry; assay type: ADME, organism-based, Sus scrofa; parameters: dose 0.8 mg/kg; conditions: male, read-out: Ratio AUC
# Procedure, shortened: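 Bile collected 0-6 h and weighed; portal and hepatic vein plasma sampled. UPLC-MS/MS quantification against finasteride-d9 in SRM mode. Bile/plasma AUC ratio calculated per vein.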
# [10] = Biliary excretion in castrated pig assessed as unchanged drug level at 0.2 mg/kg, iv measured during 6 hrs sampling by UPLC-tandem mass spectrometry; assay type: ADME, organism-based, Sus scrofa, Bile; parameters: dose 0.2 mg/kg, route intravenous; conditions: in vivo
compound,measurement,setting,value
CC(C)(C)NC(=O)[C@H]1CC[C@H]2[C@@H]3CC[C@H]4NC(=O)C=C[C@]4(C)[C@H]3CC[C@]12C [FINASTERIDE],AUC(0-t) at 6 h,[1],1.2 µM·h
same,CLH,Sus scrofa,25 mL/min/kg
same,AUC(0-t) at 6 h,[2],4.1 µM·h
same,AUC(0-t) at 6 h,[3],4.4 µM·h
same,Cmax,[4],1000 nM
same,Tmax,[5],18 min
same,Tmax,[6],18 min
same,CL(app),[7],0.014 mL/min/kg
same,Cmax,[8],1300 nM
same,Kp,[9],14
same,Ae,[10],0.032 µmol
